# Source: PubChem
# This is a sample that favours compounds with a hit; in the whole collection about 4.3% have one here.
# GalR3 antag = human GalR3 antagonism; 360,000 tested, 0.44% active; HEK293 GalR3-CNG cAMP membrane potential fluorescence; galR3 body fused to GalR1 C-terminus; inhibition, % at 3 µM; AID 651719;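 active = inhibition above the screen-wide average plus 3 SD, cut at about 13% in these data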;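 also: forskolin and galanin both at EC90 stimulate the cells; cAMP rise reported by CNG channel membrane potential dye signal; 0% = forskolin plus galanin with DMSO and 100% = forskolin alone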
# Target sequence (O60755 1-299 limits assumed): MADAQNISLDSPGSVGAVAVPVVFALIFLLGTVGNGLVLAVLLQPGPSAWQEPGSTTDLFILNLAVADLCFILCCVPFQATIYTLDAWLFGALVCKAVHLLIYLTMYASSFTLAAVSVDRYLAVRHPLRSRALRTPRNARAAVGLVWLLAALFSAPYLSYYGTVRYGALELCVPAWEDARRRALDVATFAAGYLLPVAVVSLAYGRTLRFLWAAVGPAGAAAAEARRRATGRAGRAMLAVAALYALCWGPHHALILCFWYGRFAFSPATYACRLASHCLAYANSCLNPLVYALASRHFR
# OX1R antag-1 = human HCRTR1 antagonism | inhibition, % at 5 µM | 330,000 tested, 0.43% active | AID 434989 | CHO/OX1R cells, Fluo-8 calcium fluorescence, orexin A;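 active = inhibition above its plate's threshold, mean inhibition of all tested compounds on the plate plus 3 SD, cut at about 37% in these data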;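 also: 0% = orexin A challenge wells and 100% = SB-334867-A antagonist wells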
# TAAR1 antag = antagonists of human TAAR1; Q96RJ0; CHO RD-HGA16 TAAR1, Fluo-8 calcium fluorescence, antagonist; inhibition, % at 3 µM; 360,000 tested, 1.5% active; AID 624466;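 active = inhibition above a per-plate cutoff, the mean inhibition of test compounds on that plate plus 3 SD, cut at about 49% in these data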;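 also: 0% = DMSO plus EC80 beta-PEA response and 100% = DMSO alone without agonist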
# Target sequence (Q96RJ0 whole entry, looked up): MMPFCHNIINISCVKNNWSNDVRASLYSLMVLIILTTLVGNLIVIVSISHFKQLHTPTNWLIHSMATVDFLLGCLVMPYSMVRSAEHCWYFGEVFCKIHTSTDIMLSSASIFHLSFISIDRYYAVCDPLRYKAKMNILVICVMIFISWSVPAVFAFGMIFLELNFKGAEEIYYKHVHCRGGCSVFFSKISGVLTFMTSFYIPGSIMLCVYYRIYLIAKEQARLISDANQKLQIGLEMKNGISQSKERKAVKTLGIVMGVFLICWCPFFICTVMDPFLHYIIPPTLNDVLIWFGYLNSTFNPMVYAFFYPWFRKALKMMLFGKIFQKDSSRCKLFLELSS
#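 Assay system: RD-HGA16 CHO cells with stable hTAAR1 and Gα16 / Reagent: EC80 β-phenethylamine stimulus / Doses: 3 µM, single point / Timing: dye loading 75 min at 37 °C, then 30 min room temperature / Measured by: Fluo-8 intracellular calcium dye fluorescence, real-time kinetic reads / Controls: vehicle wells and EC80 agonist wells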
# TAAR1 agonist = agonists of human TAAR1. CHO RD-HGA16 TAAR1, Fluo-8 calcium fluorescence; vehicle wells 0%, saturating PEA agonist 100%. activation, % at 3 µM. 360,000 tested, 0.99% active;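 active = activation above the mean activation of all test compounds in the run plus 3 SD, cut at about 38% in these data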
#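 System: CHO-derived RD-HGA16 cells with stable Gα16 and human TAAR1. Times: 17-24 h plating, Fluo-8 75 min 37 °C, 30 min RT. Measured by: calcium-sensitive Fluo-8 signal, excitation 470-495, emission 515-575 nm. Read-out basis: % activation relative to PEA EC100 response. Control set: DMSO and PEA EC100. Repeats: no replicates (n 1).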
# CHO parental Ca = signal in parental CHO cells, OX1R antagonist counter-screen; parental CHO-K1, ATP-induced calcium, Fluo-8 fluorescence; inhibition, % at 5.6 µM; 330,000 tested, 0.63% active; AID 463079;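 active = inhibition above that plate's mean sample inhibition plus 3 SD, cut at about 26% in these data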;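 also: 0% = ATP-challenged DMSO wells and 100% = DMSO wells without ATP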
#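 Measured by: calcium-sensitive Fluo-8 fluorescence / Test system: CHO parental line / Controls: ATP-challenged DMSO wells low, unchallenged DMSO wells high / Measure: % inhibition / Compound: single nominal dose of 5.6 µM per compound / Replicates: single well per compound, no replicates / Reagent: ATP as calcium-mobilizing challenge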
# OX1R antag-2 = antagonists of human orexin 1 receptor (OX1R); OX1R-expressing cells, FRET antagonist read-out; inhibition, % at 6.6 µM; O43613; AID 485270; 330,000 tested, 1.8% active; in the data active = inhibition mostly above about 38%, no sharp cut-off; inactive = mostly below about 40%;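 also: 0% = agonist challenge alone and 100% = reference antagonist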
# nonsel antag count = nonselective antagonism, TAAR1 counter-screen | shares compounds with TAAR1 antag | counterscreen cell line, calcium fluorescence, antagonist mode | inhibition, % at 3 µM | 2,400 tested, 77% active | AID 651780; in the data active = inhibition above about 22%;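 also: CHO-Ga16 host cells stimulated with ATP at an EC80 level; 0% = agonist EC80 plus vehicle and 100% = vehicle without agonist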
# TAAR1 ant conf = human TAAR1 antagonism, confirmed | shares compounds with TAAR1 antag | 2,400 tested, 40% active | AID 651785 | TAAR1-expressing cells, fluorescence antagonist read-out | inhibition, % at 3 µM; in the data active = inhibition above about 49%;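 also: CHO-Ga16 host cells challenged with agonist PEA near its EC80; 0% = agonist at EC80 plus vehicle and 100% = vehicle with no agonist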
# Ga16 ag counter = nonselective Ga16 agonism, counter-screen; shares compounds with TAAR1 antag; Ga16-expressing cells, calcium fluorescence, agonist counterscreen; activation, % at 3 µM; 2,400 tested, 18% active; AID 651953; in the data active = activation above about 12%;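 also: 0% = vehicle wells and 100% = saturating stimulus response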
# TAAR1 ag count = activates human TAAR1 in antagonist counter-screen. AID 651955. hTAAR1 cell line, fluorescence activation, agonist mode. activation, % at 3 µM. 2,400 tested, 2% active. shares compounds with TAAR1 antag; in the data active = activation above about 37%;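 also: CHO cells stably expressing TAAR1 with calcium dye readout; 0% = DMSO vehicle and 100% = full agonist response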
# The depositor's hits bear a star; x = no result given.
SMILES,GalR3 antag,OX1R antag-1,TAAR1 antag,TAAR1 agonist,CHO parental Ca,OX1R antag-2,nonsel antag count,TAAR1 ant conf,Ga16 ag counter,TAAR1 ag count
Cc1cccc(C(=O)Oc2ccc(/C=N/NC(=O)c3ccc(O)cc3)cc2)c1,-2.3,x,73.0*,12.7,x,x,36.9*,54.3*,9.6,16.7
Cc1nc(-c2cccc(NC(=O)c3ccc(-n4nccc4C)cc3)c2)cs1,-6.0,-13.4,68.5*,30.0,-14.3,14.6,32.9*,46.4,9.5,7.5
Cn1c(SCC(=O)N/N=C/c2ccc([N+](=O)[O-])s2)nnc1-c1ccc(Cl)cc1,-11.3,7.0,-3.9,0.5,-4.4,19.9,x,x,x,x
O=C(COc1ccc(C(=S)N2CCOCC2)cc1)Nc1ccccc1C(F)(F)F,6.9,-6.3,6.5,4.8,-6.1,6.1,x,x,x,x
COc1cc(C(=O)Nc2cccc(-c3nnc(-c4ccco4)o3)c2)ccc1OC(C)=O,-2.3,-26.7,64.1*,15.8,-24.5,23.4,26.3*,45.0,7.4,7.6
Cc1cc(=O)[nH]c(N/N=C/c2cccc([N+](=O)[O-])c2)n1,-1.2,4.4,9.1,0.8,-8.9,28.8,x,x,x,x
Cc1ccc(S(=O)(=O)CCC(=O)OCC(=O)c2c(N)n(CC(C)C)c(=O)n(C)c2=O)cc1,-4.5,-10.9,27.4,18.4,-5.6,15.1,x,x,x,x
O=C(O)c1ccc(S(=O)(=O)c2ccc3c(c2)C(=O)N(CC2CCCO2)C3=O)cc1 (configuration not stated),-3.4,-2.5,2.7,8.8,1.4,42.1,x,x,x,x
CCOc1cc(C(=S)N2CCOCC2)ccc1OC(=O)c1ccccc1,-10.7,-8.2,-0.2,0.1,-12.5,15.8,x,x,x,x
O=C(NCCc1ccco1)C(=O)NCC1CCCN1S(=O)(=O)c1ccccc1 (configuration not stated),-2.7,22.3,42.8,11.9,-27.6,29.6,x,x,x,x
CCc1ccc2c(F)cccc2n1,-1.9,x,-10.7,1.4,x,x,x,x,x,x
NC(=O)COc1cccc(/C=N/NC(=O)c2ccc(-n3cccc3)cc2)c1,-8.3,-12.7,84.0*,6.5,-5.7,10.3,18.4,55.2*,4.6,2.6
COC(=O)CCC(=O)c1ccc(OC)c(Cl)c1,x,-1.7,x,x,-6.7,16.7,x,x,x,x
CCOc1ccc(N=Nc2c(=O)[nH]n3c(=O)c4c([nH]c23)CCCC4)cc1,-12.6,-11.1,5.5,1.3,-5.1,14.1,x,x,x,x
CCc1ccccc1NC(=O)CSc1nc(C)c(C)o1,-0.7,x,-22.9,0.1,x,x,x,x,x,x
COc1cc(-c2cc(C(=O)Nc3ccncc3)c3ccccc3n2)cc(OC)c1OC,-0.5,-30.1,61.1*,23.4,-22.6,4.9,27.9*,48.5,7.8,6.4
C=CCOc1ccc(/C=C/C(=O)OCc2csc(CC(=O)Nc3ccccc3C)n2)cc1,-5.8,-8.6,65.6*,3.5,-5.0,2.5,38.4*,51.9*,8.3,6.7
CC(=O)c1ccc(Nc2nc(C(N)Cc3ccc(N)cc3)cs2)cc1 (configuration not stated),-8.6,x,1.4,0.7,x,x,x,x,x,x
O=C(NCCN1C(=O)S/C(=C\c2ccc(F)cc2)C1=O)c1cccc(S(=O)(=O)N2CCOCC2)c1,-4.2,-4.2,69.9*,15.8,9.7,26.5,42.8*,60.0*,15.3*,12.7
O=C(CCN1C(=O)NC2(CCCC2)C1=O)Nc1ccc(Sc2ccc(Br)cc2)cc1,-6.2,x,15.0,5.4,x,x,x,x,x,x
CN(C)S(=O)(=O)c1ccc(C(=O)Nc2nc(-c3cccs3)cs2)cc1,-4.6,5.5,53.8*,8.0,7.2,23.2,32.6*,37.1,11.8*,8.9
Fc1ccccc1COc1ccc(Br)cc1CNCc1ccncc1,0.1,-23.4,74.9*,13.0,-21.6,27.8,40.5*,62.5*,11.5*,17.0
COc1ccccc1C(=O)N=Nc1c(O)[nH]c2ccc([N+](=O)[O-])cc12,-4.3,x,-12.6,2.9,x,x,x,x,x,x
Cc1ccc(C(C(=O)NCc2ccc(F)cc2)N(Cc2ccco2)C(=O)c2snc(C(N)=O)c2N)o1 (configuration not stated),-0.1,-19.0,63.2*,21.7,-8.0,11.3,31.2*,61.6*,11.1,23.5
CC(=O)Nc1cc(-c2cccc(F)c2)cn2c(-c3ccccc3)cnc12,-8.5,x,61.4*,10.8,x,x,35.3*,42.6,4.4,8.4
Cc1cccc(-n2cc(-c3ccccc3)c3c(N4CCOCC4)ncnc32)c1,-1.4,-61.2,59.6*,4.2,-20.4,25.7,26.6*,45.2,4.8,5.6
O=C(COc1cccc2cccnc12)N/N=C/c1cccn1-c1ccc(F)cc1,4.6,-34.7,52.7*,17.5,-27.6,5.5,25.1*,48.0,6.7,4.0
COC(=O)C1=C(C)N(Cc2ccc(Cl)cc2)C(=S)NC1c1cccc(OC)c1 (configuration not stated),-8.1,x,51.1*,0.5,x,x,19.5,22.1,-0.8,-0.9
